{"data": "Measured values of several laboratories", "target": "Activin receptor type-1 (ACVR1, Homo sapiens, UniProt Q04771)", "One construct used (Q04771 21-509)": "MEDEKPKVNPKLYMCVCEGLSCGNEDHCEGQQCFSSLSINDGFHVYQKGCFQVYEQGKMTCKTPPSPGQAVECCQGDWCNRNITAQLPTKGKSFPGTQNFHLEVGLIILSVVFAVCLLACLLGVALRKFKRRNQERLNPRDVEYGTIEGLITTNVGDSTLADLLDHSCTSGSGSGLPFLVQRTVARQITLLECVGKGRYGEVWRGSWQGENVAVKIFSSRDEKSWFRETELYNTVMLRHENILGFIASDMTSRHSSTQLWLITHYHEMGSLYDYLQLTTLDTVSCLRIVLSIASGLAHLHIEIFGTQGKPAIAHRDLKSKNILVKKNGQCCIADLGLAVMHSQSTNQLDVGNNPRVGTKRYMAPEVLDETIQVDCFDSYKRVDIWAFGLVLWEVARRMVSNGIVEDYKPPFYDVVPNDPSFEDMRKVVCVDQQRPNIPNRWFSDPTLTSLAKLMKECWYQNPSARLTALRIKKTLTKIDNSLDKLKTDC", "note": "Each line is one published result; the experiments were not run side by side."}
{"SMILES": "COc1ccnn2ncc(-c3ccnc(N(C)C)n3)c12", "read-out": "binding", "concentration": "1 µM", "remaining binding": "80%"}
{"SMILES": "O=C(c1ccc(Nc2nccc(-c3cc4ccccc4s3)n2)cc1)N1CCC(N2CCCC2)CC1", "read-out": "binding", "method": "competition with immobilised ligand", "concentration": "1 µM", "remaining binding": "26%"}
{"SMILES": "C[C@H](c1cccc(C#N)c1)n1cc(Cl)cc(C(N)=O)c1=N", "read-out": "cell-free assay", "method": "competition with immobilised ligand", "concentration": "1 µM", "remaining binding": "88%"}
{"SMILES": "COc1cnc(Nc2cccc(S(N)(=O)=O)c2)nc1N1CCN(c2ccccc2)C(=O)C1", "read-out": "binding", "method": "competition with immobilised ligand", "concentration": "1 µM", "remaining binding": "100%"}
{"SMILES": "c1cncc(-c2cccc(Nc3nccc(NC4CCCCC4)n3)c2)c1", "read-out": "binding", "method": "competition with immobilised ligand", "concentration": "10 µM", "remaining binding": "15%"}
{"SMILES": "O=C(NCC1CCOCC1)c1n[nH]cc1NC(=O)c1c(F)cccc1F", "read-out": "binding", "method": "competition with immobilised ligand", "concentration": "1 µM", "remaining binding": "96%"}
{"SMILES": "F[C@@H]1CCN(c2nccc(-c3cnn4ncccc34)n2)C1", "read-out": "binding", "concentration": "1 µM", "remaining binding": "80%"}
{"SMILES": "COc1ccc2c(O[C@@H]3C[C@H]4C(=O)N[C@]5(C(=O)O)CC5/C=C\\CCCCC[C@H](NC(=O)OC5CCCC5)C(=O)N4C3)cc(-c3csc(NC(=O)C(C)C)n3)nc2c1C (stereo partly drawn)", "read-out": "cell-free assay", "method": "competition with immobilised ligand", "concentration": "1 µM", "remaining binding": "100%"}
{"SMILES": "C[C@@H](c1ccc(-n2cnc3c(N)ncnc32)cc1)N1CCc2nn(C)c(Cc3ccccc3)c2C1=O", "read-out": "binding", "method": "competition with immobilised ligand", "concentration": "0.1 µM", "remaining binding": "85%"}
{"SMILES": "FC(F)(F)Oc1cccc(-c2cnc3ccc(-c4ccncc4)nn23)c1", "read-out": "cell-free assay", "method": "competition with immobilised ligand", "concentration": "5 µM", "remaining binding": "8.9%"}
{"SMILES": "CSc1cccnc1N1CCN(Cc2nc3ccccc3[nH]2)CC1", "read-out": "cell-free assay", "method": "competition with immobilised ligand", "concentration": "1 µM", "remaining binding": "100%"}
{"SMILES": "C[C@@H]1CCN(c2nccc(-c3cnn4ncccc34)n2)C1", "read-out": "binding", "concentration": "1 µM", "remaining binding": "100%"}
{"SMILES": "O=C(NCCCC1CCCCC1)c1ccc(CNC(=O)c2cnn(-c3ccccc3)c2C(F)(F)F)cc1", "read-out": "cell-free assay", "method": "competition with immobilised ligand", "concentration": "0.1 µM", "remaining binding": "100%"}
{"SMILES": "CN(CCCC(F)(F)F)c1nccc(-c2cnn3ncccc23)n1", "read-out": "binding", "concentration": "1 µM", "remaining binding": "77%"}
{"SMILES": "O=C(c1ccc(Nc2ncc(Cl)c(-c3ccc(Cl)s3)n2)cc1)N1CCC(N2CCCC2)CC1", "read-out": "binding", "method": "competition with immobilised ligand", "concentration": "1 µM", "remaining binding": "41%"}
{"SMILES": "O=C(O)[C@@H]1[C@@H](Cn2nnc3ccccc3c2=O)CC[C@H]1C(=O)c1ccc(OCCC2CCOCC2)cc1", "read-out": "cell-free assay", "method": "competition with immobilised ligand", "concentration": "1 µM", "remaining binding": "100%"}
{"SMILES": "COc1ncc2cc3ccccc3nc2c1C#N", "read-out": "cell-free assay", "method": "competition with immobilised ligand", "concentration": "5 µM", "remaining binding": "100%"}
{"SMILES": "CN(C)c1ncc(F)c(-c2cnn3ncccc23)n1", "read-out": "binding", "concentration": "1 µM", "remaining binding": "79%"}
{"SMILES": "COc1ccc2c(c1)O[C@@H](c1ccc(OC)c(OC)c1)C[C@H]2NC(=O)C1(c2ccc3c(c2)OC(F)(F)O3)CC1", "read-out": "cell-free assay", "method": "competition with immobilised ligand", "concentration": "1 µM", "remaining binding": "100%"}
{"SMILES": "Cc1cnn2ncc(-c3ccnc(N(C)C)n3)c2c1", "read-out": "binding", "concentration": "1 µM", "remaining binding": "100%"}
{"SMILES": "O=C(c1ccc(Nc2ncc(Cl)c(-c3cc4ccccc4s3)n2)cc1)N1CCC(N2CCCC2)CC1", "read-out": "binding", "method": "competition with immobilised ligand", "concentration": "1 µM", "remaining binding": "69%"}
